Data published in paper PMC11382121 (Molecular Metabolism, 2024).

How the values were obtained:
[1] = system: humans; conditions: exposure levels capable of fully blocking the GIPR; cited from earlier work
[2] = system: HFD-induced obese cynomolgus monkeys; assay: Efficacy study in obese non-human primates; type: in vivo, M. fascicularis; conditions: 42-day daily SC treatment
[3] = Pharmacokinetics in Göttingen minipigs; type: in vivo; conditions: female, minipig, plasma, sc, 3 nmol/kg
Outline: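 Two female Göttingen minipigs (30–35 kg) per test compound, each given a single SC dose of 3 nmol/kg (0.04 mL/kg) in the inguinal fold or behind the ear. Up to 10 blood samples were drawn via an ear-vein central venous catheter to 129 h into chilled EDTA tubes. Plasma (2000 RCF, 15 min, 4 °C) was frozen and assayed by LC-MS/MS. Half-life came from a one-phase exponential decay fit.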

## CC[C@H](C)[C@H](NC(=O)[C@H](CO)NC(=O)[C@H](Cc1ccc(O)cc1)NC(=O)[C@H](CC(=O)O)NC(=O)[C@H](CO)NC(=O)[C@@H](NC(=O)[C@H](Cc1ccccc1)NC(=O)[C@@H](NC(=O)CNC(=O)[C@@H](N)CCC(=O)O)[C@@H](C)O)[C@@H](C)CC)C(=O)N[C@@H](C)C(=O)N[C@@H](CCSC)C(=O)N[C@@H](CC(=O)O)C(=O)N[C@@H](CCCCN)C(=O)N[C@H](C(=O)N[C@@H](Cc1c[nH]cn1)C(=O)N[C@@H](CCC(N)=O)C(=O)N[C@@H](CCC(N)=O)C(=O)N[C@@H](CC(=O)O)C(=O)N[C@@H](Cc1ccccc1)C(=O)N[C@H](C(=O)N[C@@H](CC(N)=O)C(=O)N[C@@H](Cc1c[nH]c2ccccc12)C(=O)N[C@@H](CC(C)C)C(=O)N[C@@H](CC(C)C)C(=O)N[C@@H](C)C(=O)N[C@@H](CCC(N)=O)C(=O)N[C@@H](CCCCN)C(N)=O)C(C)C)[C@@H](C)CC [GIP(3–30)NH2]
[1]
  nausea, comfort or other side effects: no alterations in nausea, comfort, or any other side effects

## CCCCCCCCCCCCCCCC(=O)N[C@@H](CCC(=O)NCCCC[C@H](NC(=O)[C@H](C)NC(=O)[C@H](C)NC(=O)[C@H](CCC(N)=O)NC(=O)CNC(=O)[C@H](CCC(=O)O)NC(=O)[C@H](CC(C)C)NC(=O)[C@H](Cc1ccc(O)cc1)NC(=O)[C@H](CO)NC(=O)[C@H](CO)NC(=O)[C@@H](NC(=O)[C@H](CC(=O)O)NC(=O)[C@H](CO)NC(=O)[C@@H](NC(=O)[C@H](Cc1ccccc1)NC(=O)[C@@H](NC(=O)CNC(=O)[C@H](CCC(=O)O)NC(=O)[C@H](C)NC(=O)[C@@H](N)Cc1cnc[nH]1)[C@@H](C)O)[C@@H](C)O)C(C)C)C(=O)N[C@@H](CCC(=O)O)C(=O)N[C@@H](Cc1ccccc1)C(=O)N[C@H](C(=O)N[C@@H](C)C(=O)N[C@@H](Cc1c[nH]c2ccccc12)C(=O)N[C@@H](CC(C)C)C(=O)N[C@H](C(=O)N[C@@H](CCCNC(=N)N)C(=O)NCC(=O)N[C@@H](CCCNC(=N)N)C(=O)NCC(=O)O)C(C)C)[C@@H](C)CC)C(=O)O [Liraglutide]
[2]
  tolerability / side effects: one NHP in the liraglutide monotreatment group that stopped eating and drinking

## CC[C@H](C)[C@H](NC(=O)[C@H](CC(C)C)NC(=O)[C@H](Cc1c[nH]c2ccccc12)NC(=O)[C@H](CCC(N)=O)NC(=O)[C@@H](NC(=O)[C@H](Cc1ccccc1)NC(=O)[C@H](C)NC(=O)[C@H](CCCCNC(=O)COCCOCCNC(=O)COCCOCCNC(=O)CC[C@H](NC(=O)CCCCCCCCCCCCCCCCCCC(=O)O)C(=O)O)NC(=O)[C@H](CCC(N)=O)NC(=O)[C@H](C)NC(=O)[C@@H](NC(=O)[C@H](CCCCN)NC(=O)[C@H](CC(=O)O)NC(=O)[C@H](CC(C)C)NC(=O)C(C)(C)NC(=O)[C@@H](NC(=O)[C@H](CO)NC(=O)[C@H](Cc1ccc(O)cc1)NC(=O)[C@H](CC(=O)O)NC(=O)[C@H](CO)NC(=O)[C@@H](NC(=O)[C@H](Cc1ccccc1)NC(=O)[C@@H](NC(=O)CNC(=O)[C@H](CCC(=O)O)NC(=O)C(C)(C)NC(=O)[C@@H](N)Cc1ccc(O)cc1)[C@@H](C)O)[C@@H](C)O)[C@@H](C)CC)[C@@H](C)CC)C(C)C)C(=O)N[C@@H](C)C(=O)NCC(=O)NCC(=O)N1CCC[C@H]1C(=O)N[C@@H](CO)C(=O)N[C@@H](CO)C(=O)NCC(=O)N[C@@H](C)C(=O)N1CCC[C@H]1C(=O)N1CCC[C@H]1C(=O)N1CCC[C@H]1C(=O)N[C@@H](CO)C(N)=O [Tirzepatide]
[3]
  AUC(0-inf): 4.12 µM·h
  half-life: 83 h
